According to ChEMBL document CHEMBL1135408, “Design and synthesis of novel 5-substituted acyclic pyrimidine nucleosides as potent and selective inhibitors of hepatitis B virus” (J Med Chem, 2002):
≈ marks a conversion by molar mass, not a printed value.

Legend:
Anas sp. [1] = experiment: Concentration required to reduce the viral DNA in infected cells to 50% of untreated infected controls of Hepatitis B virus in primary duck hepatocyte (DHBV) cultures; assay type: functional
How it was run: (§1)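 Primary hepatocytes from 9–14 day old ducklings persistently infected with DHBV, in L-15 with 5% FBS plus antibiotics. Compound was serially diluted and added in triplicate from day 2, with medium changed every second day to day 12; cells were harvested day 14. Viral DNA was measured by 32P-probe dot-blot and phosphorimaging, and EC50 was taken as 50% reduction versus untreated infected cells.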

Daudi = experiment: Concentration required to reduce the proliferation of Daudi cells to 50% of untreated controls; assay type: functional, cell-based; conditions: Homo sapiens
How it was run: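 Daudi cells were grown in suspension, so no trypsin detachment was used. CC50 is the concentration reducing proliferation to 50% of untreated controls.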

Anas sp. [2] = experiment: In vitro antiviral activity against Hepatitis B virus in primary duck hepatocyte (DHBV) cultures and expressed as percent inhibition of viral DNA at 10 ug/mL; assay type: functional
How it was run: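 DHBV-infected primary duck hepatocytes in L-15 with 5% FBS were treated at 10 µg/mL final in triplicate from day 2 to day 12, with medium changed every second day, and harvested day 14. DNA was extracted and dot-blot hybridized with a 32P DHBV probe, then quantified by phosphorimaging. % inhibition = (untreated − treated)×100/untreated, averaged over triplicates.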

HFF [3] = experiment: Cytotoxic concentration required to reduce the uptake of neutral red stain by uninfected cell monolayers to 50% of untreated uninfected human foreskin fibroblasts (HFF); assay type: functional
How it was run: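 Neutral red uptake was measured in uninfected human foreskin fibroblast monolayers after 7 days of exposure. CC50 is 50% of untreated uninfected cells; ">" means 50% was not reached at the highest concentration tested.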

HFF [4] = experiment: Concentration required to reduce the proliferation of HFF (human foreskin fibroblasts) cells to 50% of untreated controls; assay type: functional, cell-based
[5] = Concentration required to reduce the proliferation of PHA stimulated human peripheral blood T lymphocytes to 50% of untreated PHA stimulated control; assay type: functional
How it was run: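 Nylon-wool-enriched T cells from normal donor buffy coats, 2 × 10^5 per well in serum-free AIM V, were stimulated with PHA at 1 µg/mL final. Compounds from DMSO stock were tested in triplicate from 50 µg/mL in serial dilutions. After 3–4 days at 37 °C, cells were pulsed with [3H]thymidine 1 µCi/well for 18 h and counted by scintillation. Counts were compared with DMSO-matched PHA controls.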

Vero = experiment: Cytotoxic concentration required to reduce the viability of Vero cells as determined by MTT assay; assay type: functional; conditions: Chlorocebus sabaeus
How it was run: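 Vero cells were seeded at 2.5 × 10^4 per well and attached for 6–8 h. They were then exposed for 3 days at 37 °C to 200–1.5 µg/mL, with a DMSO control. MTT was added for 4 h, solubilized overnight, and absorbance read at 560–650 nm. CC50 is 50% viability of untreated control.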

Anas sp. [6] = experiment: Concentration required to reduce the viral DNA in infected cells to 50% of untreated infected controls of Hepatitis B virus in primary duck hepatocyte (DHBV) cultures.; assay type: functional, organism-based; how it was run: as §1

| IC50 (Daudi) [µg/mL] | SMILES | EC50 (Anas sp. [1]) [µg/mL] | inhibition at 10 µg/mL (Anas sp. [2]) [%] | CC50 (HFF [3]) [µg/mL] | IC50 (HFF [4]) [µg/mL] | IC50 [5] [µg/mL] | CC50 (Vero) [µg/mL] | EC50 (Anas sp. [6]) [µg/mL] |
| --- | --- | --- | --- | --- | --- | --- | --- | --- |
| – | CC(N=[N+]=[N-])c1cn(COCCO)c(=O)[nH]c1=O (stereo not given) | > 10 | – | – | – | – | – | – |
| > 50 | C=C(N=[N+]=[N-])c1cn(COCCO)c(=O)[nH]c1=O | 0.01 (≈ 0.0395 µM) | 84 | > 100 | > 100 | > 50 | > 100 | – |
| – | CC(N=[N+]=[N-])c1cn(CCC(CO)CO)c(=O)[nH]c1=O (stereo not given) | 0.1 (≈ 0.353 µM) | – | – | – | – | – | – |
| – | Nc1ccn([C@@H]2CS[C@H](CO)O2)c(=O)n1 [LAMIVUDINE] | 0.01 (≈ 0.0436 µM) | 96 | – | – | > 50 | > 100 | – |
| – | Nc1nc(O)c2ncn(CCC(CO)CO)c2n1 [PENCICLOVIR] | – | – | – | – | – | – | 0.3 (≈ 1.18 µM) |
| > 50 | C=C(N=[N+]=[N-])c1cn(CCC(CO)CO)c(=O)[nH]c1=O | 0.01 (≈ 0.0356 µM) | 93 | > 100 | > 100 | > 50 | > 200 | – |
| – | Nc1nc2c(ncn2COC(CO)CO)c(=O)[nH]1 [GANCICLOVIR] | 1.5 (≈ 5.88 µM) | – | – | – | – | – | – |
| > 50 | C=C(N=[N+]=[N-])c1cn(COC(CO)CO)c(=O)[nH]c1=O | 0.01 (≈ 0.0353 µM) | 86 | > 100 | 100 (≈ 353 µM) | > 50 | > 200 | – |
| – | CC(N=[N+]=[N-])c1cn(COC(CO)CO)c(=O)[nH]c1=O (stereo not given) | 1 (≈ 3.51 µM) | – | – | – | – | – | – |
